Results on one substance are retold here after ChEMBL document CHEMBL1122792, “Synthesis and biological evaluation of radiolabeled beta-ruthenocenylalanine” (J Med Chem, 1984).

Settings in all cases: in vivo
The subject of data set [1] is Rattus norvegicus. Briefly: Distribution of Radioactivity in liver of Fisher 344 Rats by intravenous administration of compound after 1 hour expressed as dose/gram. The format is ADME, organism-based. In outline:
(§1)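 Female Fischer 344 rats, 10-12 weeks old (170-200 g), fed and watered ad libitum; four rats per time point. Each received ~6.3 μCi in 0.05 mL saline (pH 7.4, filtered), given by lateral tail vein under ether anesthesia. Tissues taken at 5 min, 1 h, 4 h and 1 day. Injectate standards used; values as mean % injected dose/g with range.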

Data set [2] concerns Rattus norvegicus. Briefly: Distribution of Radioactivity in blood of Fisher 344 Rats by intravenous administration of compound after 4 hour expressed as dose/gram. The format is ADME, organism-based. In outline: as §1
The test system of data set [3] is Rattus norvegicus. Briefly: Distribution of Radioactivity in adrenals of Fisher 344 Rats by intravenous administration of compound after 4 hour expressed as dose/gram. The format is ADME, organism-based, Adrenal gland. In outline: as §1
Data set [4] deals with Rattus norvegicus. In words: Distribution of Radioactivity in thymus of Fisher 344 Rats by intravenous administration of compound after 1 hour expressed as dose/gram. The format is ADME, organism-based. Summed up:
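Female Fischer 344 rats, 10-12 weeks old (170-200 g), food and water ad libitum; four rats per time point. About 6.3 μCi given in 0.05 mL saline (pH 7.4, filtered) by lateral tail vein under ether anesthesia. Tissues sampled at 5 min, 1 h, 4 h or 1 day. %ID/g computed from injectate standards; mean and range given.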

beta-[103,106Ru]Ruthenocenylalanine: the Injected was 1.27% in data set [1], 0.134% in data set [2], 0.047% in data set [3] and 0.13% in data set [4].
